Assay results from ChEMBL document CHEMBL1152541, “Staurosporine tethered peptide ligands that target cAMP-dependent protein kinase (PKA): optimization and selectivity profiling” (Bioorg Med Chem, 2009).
Values belong to the compound of their own block, whether it stands above or below them. *1 amine or outer side, *2 acyl side, *3 side chain or, on linkers, in order; H or OH if unused. Where a SMILES comes first, the peptide text is derived from it. Bridges are numbered along the chain shown (N, C = ends). [ ]: non-standard residue; d: D form. The star is where a group is joined. Staurosporine = CO[C@@H]1[C@H](N(C)*)C[C@H]2O[C@]1(C)n1c3ccccc3c3c4c(c5c6ccccc6n2c5c31)C(=O)NC4; Suc = O=C(CCC(=O)[*:2])[*:1]; Dap = NC[C@H](N)C(=O)O; βAla = NCCC(=O)O

Key:
[1] = test system: Mast/stem cell growth factor receptor Kit (Homo sapiens), P10721 [D816V]; experiment: Binding affinity to human KIT D816V mutant at 500 nM by cell-based competition binding assay relative to control in presence of DTT
Sequence of Mast/stem cell growth factor receptor Kit (Homo sapiens), P10721 [D816V] (P10721 whole entry D816V): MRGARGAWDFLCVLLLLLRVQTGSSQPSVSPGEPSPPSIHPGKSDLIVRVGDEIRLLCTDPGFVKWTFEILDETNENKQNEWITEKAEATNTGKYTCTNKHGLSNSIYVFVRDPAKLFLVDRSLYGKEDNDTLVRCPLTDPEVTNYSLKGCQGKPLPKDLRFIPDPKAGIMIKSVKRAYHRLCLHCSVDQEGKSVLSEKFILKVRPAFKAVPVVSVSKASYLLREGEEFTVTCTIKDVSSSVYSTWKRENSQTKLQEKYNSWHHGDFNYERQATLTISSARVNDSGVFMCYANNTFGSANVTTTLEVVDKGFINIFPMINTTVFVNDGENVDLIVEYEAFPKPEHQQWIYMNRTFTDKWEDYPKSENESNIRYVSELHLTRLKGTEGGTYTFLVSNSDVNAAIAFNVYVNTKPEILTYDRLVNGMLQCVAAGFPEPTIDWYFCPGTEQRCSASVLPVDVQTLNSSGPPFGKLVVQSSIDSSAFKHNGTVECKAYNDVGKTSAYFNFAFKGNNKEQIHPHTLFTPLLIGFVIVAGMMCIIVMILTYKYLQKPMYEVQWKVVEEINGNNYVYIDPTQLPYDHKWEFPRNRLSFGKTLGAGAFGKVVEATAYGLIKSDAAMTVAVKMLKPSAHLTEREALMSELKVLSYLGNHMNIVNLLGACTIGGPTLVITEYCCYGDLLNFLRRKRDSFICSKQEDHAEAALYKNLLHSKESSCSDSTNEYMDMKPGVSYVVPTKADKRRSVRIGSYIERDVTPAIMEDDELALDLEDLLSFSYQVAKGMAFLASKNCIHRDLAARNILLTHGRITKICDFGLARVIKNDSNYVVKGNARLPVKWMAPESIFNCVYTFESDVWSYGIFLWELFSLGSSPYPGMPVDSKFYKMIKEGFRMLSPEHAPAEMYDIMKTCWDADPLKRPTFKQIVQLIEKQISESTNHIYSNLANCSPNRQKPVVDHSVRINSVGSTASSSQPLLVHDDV
Procedure, shortened: (§1)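 Competition binding screen (Ambit) across a panel of 90 kinases, scoring test ligand displacement of each kinase's binding relative to control. The screen ran under reducing conditions with 7.5 mM DTT.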

[2] = target: Angiopoietin-1 receptor (Homo sapiens) (UniProt Q02763); experiment: Binding affinity to human TIE2 at 200 nM by cell-based competition binding assay relative to control in presence of DTT
Sequence of Angiopoietin-1 receptor (Homo sapiens) (Q02763 whole entry): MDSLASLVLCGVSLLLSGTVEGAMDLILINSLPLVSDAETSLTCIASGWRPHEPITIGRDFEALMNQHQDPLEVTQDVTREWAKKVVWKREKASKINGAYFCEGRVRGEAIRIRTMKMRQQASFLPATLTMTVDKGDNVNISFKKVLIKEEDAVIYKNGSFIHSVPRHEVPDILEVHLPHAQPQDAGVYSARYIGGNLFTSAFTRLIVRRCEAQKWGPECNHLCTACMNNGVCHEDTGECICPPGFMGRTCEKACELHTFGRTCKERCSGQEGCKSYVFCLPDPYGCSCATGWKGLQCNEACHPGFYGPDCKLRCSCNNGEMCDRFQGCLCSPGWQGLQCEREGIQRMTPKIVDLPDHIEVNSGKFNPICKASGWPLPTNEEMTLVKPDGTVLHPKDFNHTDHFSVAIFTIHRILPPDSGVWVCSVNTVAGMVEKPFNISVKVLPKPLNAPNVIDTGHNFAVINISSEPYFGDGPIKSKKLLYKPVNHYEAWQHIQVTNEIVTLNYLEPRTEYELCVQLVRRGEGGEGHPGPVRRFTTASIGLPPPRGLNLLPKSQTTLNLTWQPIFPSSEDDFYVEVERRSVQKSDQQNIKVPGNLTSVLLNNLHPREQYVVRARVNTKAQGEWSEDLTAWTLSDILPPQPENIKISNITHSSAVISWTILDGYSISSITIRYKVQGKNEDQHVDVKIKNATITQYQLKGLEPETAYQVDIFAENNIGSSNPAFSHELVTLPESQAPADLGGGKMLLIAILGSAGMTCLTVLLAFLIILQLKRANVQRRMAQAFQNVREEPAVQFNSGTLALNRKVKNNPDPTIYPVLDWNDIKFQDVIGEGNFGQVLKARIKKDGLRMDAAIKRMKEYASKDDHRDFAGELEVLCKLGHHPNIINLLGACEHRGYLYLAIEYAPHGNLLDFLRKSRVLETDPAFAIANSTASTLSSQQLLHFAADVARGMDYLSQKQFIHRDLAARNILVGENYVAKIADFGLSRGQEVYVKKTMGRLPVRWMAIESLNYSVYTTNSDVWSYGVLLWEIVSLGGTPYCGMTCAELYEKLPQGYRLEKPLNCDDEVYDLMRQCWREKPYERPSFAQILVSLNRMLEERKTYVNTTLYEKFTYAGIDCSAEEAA

[3] = target: Tyrosine-protein kinase ABL1 (Homo sapiens) (UniProt P00519); experiment: Binding affinity to human ABL1 at 200 nM by cell-based competition binding assay relative to control in presence of DTT
Sequence of Tyrosine-protein kinase ABL1 (Homo sapiens) (P00519 whole entry): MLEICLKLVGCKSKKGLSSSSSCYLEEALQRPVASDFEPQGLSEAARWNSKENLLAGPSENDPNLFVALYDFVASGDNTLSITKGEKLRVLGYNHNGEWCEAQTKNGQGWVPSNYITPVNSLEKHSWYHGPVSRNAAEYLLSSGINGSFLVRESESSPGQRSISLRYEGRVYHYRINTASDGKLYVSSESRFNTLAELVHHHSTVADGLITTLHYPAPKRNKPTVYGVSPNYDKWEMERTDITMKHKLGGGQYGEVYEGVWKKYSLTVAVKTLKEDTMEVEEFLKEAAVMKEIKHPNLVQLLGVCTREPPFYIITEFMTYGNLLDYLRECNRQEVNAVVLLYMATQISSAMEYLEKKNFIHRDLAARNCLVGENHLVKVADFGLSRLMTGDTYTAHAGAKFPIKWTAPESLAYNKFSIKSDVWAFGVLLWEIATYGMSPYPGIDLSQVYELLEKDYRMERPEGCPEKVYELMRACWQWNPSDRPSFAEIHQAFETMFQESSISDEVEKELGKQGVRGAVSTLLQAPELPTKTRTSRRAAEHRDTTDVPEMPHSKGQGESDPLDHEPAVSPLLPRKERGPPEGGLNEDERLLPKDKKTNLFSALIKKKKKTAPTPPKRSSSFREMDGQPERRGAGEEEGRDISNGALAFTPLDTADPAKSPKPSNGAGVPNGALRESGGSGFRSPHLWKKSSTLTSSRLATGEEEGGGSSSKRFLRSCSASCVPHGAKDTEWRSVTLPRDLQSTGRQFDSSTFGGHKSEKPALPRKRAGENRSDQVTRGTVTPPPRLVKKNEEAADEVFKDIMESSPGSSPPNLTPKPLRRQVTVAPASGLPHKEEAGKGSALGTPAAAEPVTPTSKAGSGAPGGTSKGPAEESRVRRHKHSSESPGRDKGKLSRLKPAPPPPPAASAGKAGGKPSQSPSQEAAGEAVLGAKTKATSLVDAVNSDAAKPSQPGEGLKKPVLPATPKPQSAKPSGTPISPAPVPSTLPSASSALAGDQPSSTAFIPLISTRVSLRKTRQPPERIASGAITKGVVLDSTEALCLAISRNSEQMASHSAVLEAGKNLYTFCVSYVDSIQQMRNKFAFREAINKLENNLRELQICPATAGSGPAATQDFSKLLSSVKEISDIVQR
Procedure, shortened: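 Kinase binding profiling ran on a commercial (Ambit) competitive binding screen against a panel of 90 kinases. The screen used reducing conditions with 7.5 mM DTT. To withstand the DTT, the bivalent ligand was tested as its amide isostere, with the disulfide replaced. A staurosporine derivative carrying a 3 β-alanine linker was run as the reference compound.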

[4] = target: Casein kinase I isoform delta (Homo sapiens) (UniProt P48730); experiment: Binding affinity to human CSNK1D at 200 nM by cell-based competition binding assay relative to control in presence of DTT
Sequence of Casein kinase I isoform delta (Homo sapiens) (P48730 whole entry, looked up, canonical isoform): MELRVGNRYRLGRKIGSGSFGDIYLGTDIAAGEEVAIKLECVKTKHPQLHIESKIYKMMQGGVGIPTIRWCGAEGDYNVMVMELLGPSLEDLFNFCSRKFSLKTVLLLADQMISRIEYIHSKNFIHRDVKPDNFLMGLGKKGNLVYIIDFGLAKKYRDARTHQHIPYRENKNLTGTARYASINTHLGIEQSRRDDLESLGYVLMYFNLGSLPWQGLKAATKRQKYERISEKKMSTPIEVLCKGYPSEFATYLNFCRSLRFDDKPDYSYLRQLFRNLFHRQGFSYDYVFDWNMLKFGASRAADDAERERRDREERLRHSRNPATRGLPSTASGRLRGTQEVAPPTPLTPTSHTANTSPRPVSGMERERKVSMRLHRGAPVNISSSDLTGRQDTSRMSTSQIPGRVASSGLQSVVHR
Procedure, shortened: (§2)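 Commercial (Ambit) competitive kinase-binding panel of 90 kinases measured the binding profile. Run under reducing conditions of 7.5 mM DTT. Binding is expressed relative to control.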

[5] = target: T1, Serine/threonine-protein kinase Chk1 (Homo sapiens) (UniProt O14757); experiment: Binding affinity to human CHEK1 at 50 nM by cell-based competition binding assay relative to control in presence of DTT; procedure, shortened: as §2
T1 sequence (whole entry): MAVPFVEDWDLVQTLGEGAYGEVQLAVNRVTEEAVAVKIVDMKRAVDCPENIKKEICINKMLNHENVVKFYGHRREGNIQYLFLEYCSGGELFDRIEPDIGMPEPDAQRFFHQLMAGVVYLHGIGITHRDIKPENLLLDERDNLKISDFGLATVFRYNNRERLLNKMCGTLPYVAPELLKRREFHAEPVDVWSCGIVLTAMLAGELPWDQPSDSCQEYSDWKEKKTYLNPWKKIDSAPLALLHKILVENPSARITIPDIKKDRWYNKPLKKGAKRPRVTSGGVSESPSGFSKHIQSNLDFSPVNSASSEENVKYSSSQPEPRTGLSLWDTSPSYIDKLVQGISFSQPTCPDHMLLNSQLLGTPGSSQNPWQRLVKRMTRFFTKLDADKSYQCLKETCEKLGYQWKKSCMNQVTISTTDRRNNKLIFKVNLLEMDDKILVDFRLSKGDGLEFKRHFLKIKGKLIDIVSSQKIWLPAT

[6] = target: T2, Serine/threonine-protein kinase PLK4 (Homo sapiens) (UniProt O00444); experiment: Binding affinity to human PLK4 at 50 nM by cell-based competition binding assay relative to control in presence of DTT
T2 sequence (whole entry): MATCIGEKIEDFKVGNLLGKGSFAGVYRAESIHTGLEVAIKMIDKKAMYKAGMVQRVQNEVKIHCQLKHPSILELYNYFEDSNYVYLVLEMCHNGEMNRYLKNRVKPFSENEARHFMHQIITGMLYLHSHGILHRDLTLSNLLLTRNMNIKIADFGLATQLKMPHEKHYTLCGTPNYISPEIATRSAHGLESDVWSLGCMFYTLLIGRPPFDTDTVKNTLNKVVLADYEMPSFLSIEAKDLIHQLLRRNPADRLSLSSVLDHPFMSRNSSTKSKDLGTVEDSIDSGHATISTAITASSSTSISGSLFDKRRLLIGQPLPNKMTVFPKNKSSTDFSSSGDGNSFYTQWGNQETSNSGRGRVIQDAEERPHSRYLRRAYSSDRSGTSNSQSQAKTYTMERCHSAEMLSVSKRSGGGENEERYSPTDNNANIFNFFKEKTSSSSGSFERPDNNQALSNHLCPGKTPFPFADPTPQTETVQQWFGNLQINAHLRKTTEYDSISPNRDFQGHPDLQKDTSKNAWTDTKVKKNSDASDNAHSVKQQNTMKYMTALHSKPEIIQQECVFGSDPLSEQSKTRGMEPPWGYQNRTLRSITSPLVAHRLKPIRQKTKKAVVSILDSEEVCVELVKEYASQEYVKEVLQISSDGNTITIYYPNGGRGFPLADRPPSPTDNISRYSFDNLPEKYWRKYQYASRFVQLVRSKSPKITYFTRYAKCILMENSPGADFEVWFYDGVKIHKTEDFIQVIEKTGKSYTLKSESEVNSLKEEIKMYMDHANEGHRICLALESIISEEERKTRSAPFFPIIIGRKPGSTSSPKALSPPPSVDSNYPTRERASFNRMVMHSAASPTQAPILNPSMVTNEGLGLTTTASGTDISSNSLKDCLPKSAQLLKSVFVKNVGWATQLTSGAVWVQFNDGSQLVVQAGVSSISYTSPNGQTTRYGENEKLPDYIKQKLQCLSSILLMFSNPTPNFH

[7] = target: Glycogen synthase kinase-3 beta (Homo sapiens) (UniProt P49841); experiment: Binding affinity to human GSK3-beta at 50 nM by cell-based competition binding assay relative to control in presence of DTT; procedure, shortened: as §1
Sequence of Glycogen synthase kinase-3 beta (Homo sapiens) (P49841 whole entry, looked up): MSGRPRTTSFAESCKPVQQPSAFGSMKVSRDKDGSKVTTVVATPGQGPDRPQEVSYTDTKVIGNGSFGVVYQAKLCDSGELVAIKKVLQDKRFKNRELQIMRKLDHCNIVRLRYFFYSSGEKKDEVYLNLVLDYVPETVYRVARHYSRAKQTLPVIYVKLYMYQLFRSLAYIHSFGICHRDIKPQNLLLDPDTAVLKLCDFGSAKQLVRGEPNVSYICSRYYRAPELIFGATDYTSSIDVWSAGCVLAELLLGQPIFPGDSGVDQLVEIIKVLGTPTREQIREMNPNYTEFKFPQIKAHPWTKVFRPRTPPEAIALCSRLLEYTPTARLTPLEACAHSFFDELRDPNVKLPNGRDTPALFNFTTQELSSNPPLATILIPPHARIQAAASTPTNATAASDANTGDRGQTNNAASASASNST

Activity [1]: 1%
SMILES: CO[C@@H]1[C@H](N(C)C(=O)CCC(=O)NCCC(=O)NCCC(=O)NCCC(N)=O)C[C@H]2O[C@]1(C)n1c3ccccc3c3c4c(c5c6ccccc6n2c5c31)C(=O)NC4

Activity [2]: 65%
Activity [3]: 100%
Activity [4]: 100%
SMILES: CO[C@@H]1[C@H](N(C)C(=O)CCC(=O)NCCC(=O)NCCC(=O)NCCC(=O)NCCC(=O)NCCC(=O)NCCC(=O)NCCC(=O)N[C@H]2CSSC[C@@H](C(=O)NCC(N)=O)NC(=O)CNC(=O)[C@H](Cc3ccccc3)NC(=O)[C@H](C(C)C)NC(=O)[C@H](CCCNC(=N)N)NC(=O)[C@H](Cc3ccccc3)NC(=O)[C@H](C(C)C)NC2=O)C[C@H]2O[C@]1(C)n1c3ccccc3c3c4c(c5c6ccccc6n2c5c31)C(=O)NC4 ({Staurosporine-Suc-βAla-βAla-βAla-βAla-βAla-βAla-βAla}-CVFRVFGCG-NH2; disulfide 1-8)

Activity [5]: 91%
Activity [6]: 5.7%
Activity [7]: 74%
SMILES: CO[C@@H]1[C@H](N(C)C(=O)CCC(=O)NCCC(=O)NCCC(=O)NCCC(=O)NCCC(=O)NCCC(=O)NCCC(=O)NCCC(=O)N[C@H]2CNC(=O)C[C@@H](C(N)=O)NC(=O)CNC(=O)[C@H](Cc3ccccc3)NC(=O)[C@H](C(C)C)NC(=O)[C@H](CCCNC(=N)N)NC(=O)[C@H](Cc3ccccc3)NC(=O)[C@H](C(C)C)NC2=O)C[C@H]2O[C@]1(C)n1c3ccccc3c3c4c(c5c6ccccc6n2c5c31)C(=O)NC4 ({Staurosporine-Suc-βAla-βAla-βAla-βAla-βAla-βAla-βAla}-[Dap]VFRVFGD-NH2; lactam 1-8)
